Data on 46 molecules can be found in ChEMBL document CHEMBL3425459, “Structure-activity studies in the development of a hydrazone based inhibitor of adipose-triglyceride lipase (ATGL)” (Bioorg Med Chem, 2015).

Data set [1] concerns the target T1, Patatin-like phospholipase domain-containing protein 2 (Mus musculus, UniProt Q8BJ56).
T1 sequence (Q8BJ56 whole entry): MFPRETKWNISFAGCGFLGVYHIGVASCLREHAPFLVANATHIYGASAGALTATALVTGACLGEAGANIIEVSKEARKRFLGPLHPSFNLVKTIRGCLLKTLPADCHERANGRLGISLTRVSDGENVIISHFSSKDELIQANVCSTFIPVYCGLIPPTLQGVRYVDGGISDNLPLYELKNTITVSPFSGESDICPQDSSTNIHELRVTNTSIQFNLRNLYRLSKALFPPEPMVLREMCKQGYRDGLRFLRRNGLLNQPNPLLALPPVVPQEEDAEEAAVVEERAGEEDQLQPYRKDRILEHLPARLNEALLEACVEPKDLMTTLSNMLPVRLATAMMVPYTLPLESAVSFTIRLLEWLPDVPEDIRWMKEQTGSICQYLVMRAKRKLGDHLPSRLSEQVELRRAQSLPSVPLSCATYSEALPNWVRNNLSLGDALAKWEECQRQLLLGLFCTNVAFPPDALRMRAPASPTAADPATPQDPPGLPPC
As to the kind of experiment: Inhibition of mouse recombinant ATGL expressed in African green monkey COS7 cells assessed as reduction in triglyceride hydrolase activity using radio-labelled triolein substrate incubated for 1 hr by liquid scintillation counting. The class given is cell-based, COS-7.

Data set [2] deals with T2, Patatin-like phospholipase domain-containing protein 2 (Mus musculus) (UniProt Q8BJ56).
T2 sequence (whole entry): T1 sequence (Q8BJ56 whole entry)
As to the kind of experiment: Inhibition of mouse recombinant ATGL expressed in African green monkey COS7 cells assessed as reduction in triglyceride hydrolase activity at 200 uM using radio-labelled triolein substrate incubated for 1 hr by liquid scintillation counting. The class given is cell-based. Conditions: COS-7. In a few lines:
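Lysate (20 μg protein) of COS-7 cells transfected with murine ATGL DNA, sonicated in pH 7.0 sucrose/EDTA/DTT/protease-inhibitor buffer and cleared at 1000×g. Mixed 1:1 with radiolabelled triolein emulsion (prepared at 330 μM, 40,000 cpm/nmol, PC/PI, 100 mM potassium phosphate pH 7.0, 5% FA-free BSA) ± 200 μM inhibitor for 1 h at 37 °C. Released FA counted by scintillation after methanol/chloroform/heptane extraction at pH 10.5.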

Data set [3] relates to Adipose tissue. As to the kind of experiment: Inhibition of lipolysis in hormone-sensitive lipase knock out mouse white adipose tissue fat pads assessed as reduction in fatty acids release at 10 to 200 uM. The class given is functional, tissue-based.
Data set [4] has as its system Adipose tissue. The data set is described as follows: Inhibition of lipolysis in adipose triglyceride lipase knock out mouse white adipose tissue fat pads assessed as reduction in fatty acids release at 10 to 200 uM. The class given is functional, tissue-based.
Data set [5] has as its system Adipose tissue. The data set is described as follows: Inhibition of lipolysis in wild type mouse white adipose tissue fat pads assessed as reduction in fatty acids release at 10 to 200 uM. The class given is functional, tissue-based.
Data set [6] deals with T3, Lipoprotein lipase (Homo sapiens) (UniProt P06858).
T3 sequence (whole entry): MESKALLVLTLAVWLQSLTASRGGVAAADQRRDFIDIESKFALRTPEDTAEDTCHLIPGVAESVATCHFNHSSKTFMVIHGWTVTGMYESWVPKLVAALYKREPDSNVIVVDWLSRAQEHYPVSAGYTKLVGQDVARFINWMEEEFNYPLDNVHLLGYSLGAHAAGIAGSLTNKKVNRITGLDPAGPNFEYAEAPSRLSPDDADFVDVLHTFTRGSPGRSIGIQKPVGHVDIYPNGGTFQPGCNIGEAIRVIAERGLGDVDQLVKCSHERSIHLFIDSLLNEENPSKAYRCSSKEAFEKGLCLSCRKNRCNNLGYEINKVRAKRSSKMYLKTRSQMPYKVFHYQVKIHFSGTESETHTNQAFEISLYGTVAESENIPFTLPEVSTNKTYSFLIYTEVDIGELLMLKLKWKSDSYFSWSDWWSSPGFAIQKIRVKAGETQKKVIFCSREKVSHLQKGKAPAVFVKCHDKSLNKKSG
The data set is described as follows: Inhibition of lipoprotein lipase (unknown origin) at 100 uM incubated for 1 hr. In a few lines:
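Purified recombinant LPL (2 μl) was incubated with radiolabelled triolein emulsion, with or without inhibitor, for 1 h at 37 °C. The emulsion was prepared at 330 μM triolein with PC/PI in pH 7.0 phosphate and 5% BSA. Liberated fatty acids were extracted into the alkaline upper phase and quantified by liquid scintillation counting.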

A short description of data set [7]: Toxicity in mouse AML-12 cells at 1 to 200 uM by Tox4 test. The class given is cell-based. The conditions noted are these: aml-12, 200 µM.
In data set [8] the target is T4, Monoglyceride lipase (Homo sapiens) (UniProt Q99685).
T4 sequence (whole entry): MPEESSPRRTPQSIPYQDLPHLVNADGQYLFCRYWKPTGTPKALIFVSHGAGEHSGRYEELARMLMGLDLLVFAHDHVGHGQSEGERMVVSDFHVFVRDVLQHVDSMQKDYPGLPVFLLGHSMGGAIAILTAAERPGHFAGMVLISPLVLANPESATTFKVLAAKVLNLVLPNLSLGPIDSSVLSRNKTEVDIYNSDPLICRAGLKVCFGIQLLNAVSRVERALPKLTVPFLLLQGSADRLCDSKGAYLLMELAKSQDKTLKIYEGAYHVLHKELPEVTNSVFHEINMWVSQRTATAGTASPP
As to the kind of experiment: Inhibition of monoglyceride lipase (unknown origin) at 100 uM incubated for 1 hr.

Active and inactive are the calls of the source. No cut-off for these calls is given here.

A word on the IC50: it is the concentration needed to halve the response being measured. For `COc1cc(OC)c(OC)cc1/C=N/N1CCN(c2ccccc2)CC1`, in data set [1], the IC50 is above 200 µM.

In the case of `Cc1cccc(N2CCN(/N=C/c3ccc(O)cc3O)CC2)c1`, in data set [1], the IC50 is above 200 µM. As for `C(=N\N1CCN(c2ccccc2)CC1)/c1cccc(Oc2ccccc2)c1`, the IC50 in data set [1] was above 200 µM. The Efficacy in data set [2] was found to be 24%. For `CN(CCO)c1ccc(/C=N/N2CCN(c3ccccc3)CC2)cc1`, the IC50 in data set [1] was above 200 µM. On the same count and under the same terms, then `Brc1ccccc1/C=N/N1CCN(c2ccccc2)CC1`, with above 150 µM. For the molecule `Clc1ccc(/C=N/N2CCN(c3ccccc3)CC2)c(Cl)c1`, the IC50 in data set [1] was above 200 µM. The same measure, in the same setting: then `O=[N+]([O-])c1ccccc1/C=N/N1CCN(c2ccccc2)CC1`, with 180 µM.

Consider `CC(=O)Nc1ccc(/C=N/N2CCN(c3ccccc3)CC2)cc1`, for which the IC50 in data set [1] is above 200 µM. On the same count and under the same terms, under `Oc1ccc(/C=N/N2CCN(CCc3ccccc3)CC2)c(O)c1` stands above 200 µM; under `COc1ccc(/C=N/N2CCN(c3ccccc3)CC2)cc1OC`, 100 µM.

Consider `Oc1ccccc1/C=N/N1CCN(c2ccccc2)CC1`, for which the IC50 in data set [1] worked out at 75 µM. Turning to `Oc1ccc(/C=N/N2CCN(c3ccccc3)CC2)cc1O`, the inhibition entry in the data set on Adipose tissue [3], with Adipose tissue [4] and in the data set on Adipose tissue [5] was “Active” throughout.

With `C(=N\N1CCN(c2ccccc2)CC1)/c1ccc2c(c1)OCO2`, the IC50 in data set [1] was above 200 µM.

Take `Cc1ccc(/C=N/N2CCN(c3ccccc3)CC2)cc1`: in data set [1], the IC50 was above 200 µM. With `COc1ccc(/C=N/N2CCN(c3ccccc3)CC2)cc1O`, the IC50 in data set [1] amounted to 80 µM. The same measure, in the same setting: then `Oc1ccc(/C=N/N2CCN(C3CCCC3)CC2)c(O)c1`, with above 200 µM. Turning to `C(=N\N1CCN(c2ccccc2)CC1)/c1cccc2ccccc12`, the IC50 in data set [1] turned out to be 200 µM. Same read-out and setting: then `C(=N\N1CCN(c2ccccc2)CC1)/c1ccccn1`, with above 200 µM; and `C(=N\N1CCN(c2ccccc2)CC1)/c1ccc2ccccc2n1`, with above 200 µM. Same read-out and setting: then `COc1ccc(NC(=O)N2CCN(c3ccccc3)CC2)cc1OC`, with above 200 µM; and `Clc1ccc(/C=N/N2CCN(c3ccccc3)CC2)cc1Cl`, with above 200 µM. With `C1=C(/C=N/N2CCN(c3ccccc3)CC2)CCCC1`, the IC50 in data set [1] turned out to be 130 µM.

On to `C(=N\N1CCN(c2ccccc2)CC1)/c1ccc2ccccc2c1`, for which the IC50 in data set [1] was above 200 µM. In the case of `COc1ccc(C(=O)NN2CCN(c3ccccc3)CC2)cc1OC`, the IC50 in data set [1] is above 200 µM. As for `CCCC/C=N/N1CCN(c2ccccc2)CC1`, the IC50 in data set [1] was above 200 µM. Regarding `O=c1[nH]c2ccc(/C=N/N3CCN(c4ccccc4)CC3)cc2[nH]1`, in data set [1], the IC50 is above 200 µM. Regarding `C(=N\N1CCN(c2ccccc2)CC1)/c1cccnc1`, the IC50 in data set [1] is above 200 µM. As to `C(=N\N1CCN(c2ccccc2)CC1)/c1ccc2c(c1)OCCO2`, in data set [1], the IC50 is above 200 µM. `Oc1cccc(/C=N/N2CCN(c3ccccc3)CC2)c1`: the IC50 in data set [1] amounted to 70 µM.

For `CCC/C=C/C=N/N1CCN(c2ccccc2)CC1`, in data set [1], the IC50 is above 200 µM. The same measure, in the same setting: under `C(=N\N1CCN(c2ccccc2)CC1)/C1CCCCC1` stands 200 µM; under `Oc1ccc(/C=N/N2CCN(Cc3ccccc3)CC2)c(O)c1`, above 200 µM.

For the molecule `COc1cc(/C=N/N2CCN(c3ccccc3)CC2)ccc1O`, the IC50 in data set [1] was 60 µM. `CN(C)c1ccc(/C=N/N2CCN(c3ccccc3)CC2)cc1`: in data set [1], the IC50 was above 200 µM. For `Oc1ccc(/C=N/N2CCN(c3ccccc3)CC2)c(O)c1`, the inhibition result in data set [6] and in data set [8] was “inactive” in each case. For the same molecule, the Activity entry in data set [7] is recorded as “Toxic”. The inhibition entry with Adipose tissue [3], with Adipose tissue [4] and with Adipose tissue [5] was “Active” throughout. Consider `Oc1ccc(/C=N/N2CCN(C3CCCCC3)CC2)c(O)c1`, for which the IC50 in data set [1] is above 200 µM.

As for `Oc1ccc(/C=N/N2CCN(c3ccccc3)CC2)cc1`, the IC50 in data set [1] turned out to be 50 µM.

On to `CCOC(=O)c1nn(-c2ccc(N(C)C)cc2)cc1O`, for which the IC50 in data set [1] came out at 120 µM. In the case of `C(=N\N1CCN(c2ccccc2)CC1)/c1ccncc1`, the IC50 in data set [1] was found to be 140 µM. With `CCCOc1cccc(/C=N/N2CCN(c3ccccc3)CC2)c1`, the IC50 in data set [1] was above 200 µM. The Efficacy in data set [2] came out at 14%. As for `Oc1ccc(/C=N/N2CCC(Cc3ccccc3)CC2)c(O)c1`, in data set [1], the IC50 was above 200 µM. For `COc1cc(/C=N/N2CCN(c3ccccc3)CC2)cc(OC)c1OC`, the IC50 in data set [1] was above 200 µM. As to `Oc1ccc(/C=N/N2CCN(c3ccncc3)CC2)c(O)c1`, in data set [1], the IC50 was above 200 µM. As for `N#Cc1ccccc1/C=N/N1CCN(c2ccccc2)CC1`, the IC50 in data set [1] was 120 µM. Also, the Efficacy in data set [2] came to 60%. Take `Oc1ccc(CN2CCN(c3ccccc3)CC2)cc1O`: the IC50 in data set [1] is above 200 µM. Same read-out and setting: then `Oc1ccc(/C=N/N2CCCN(c3ccccc3)CC2)c(O)c1`, with above 200 µM.
